Measurements from ChEMBL document CHEMBL3244043, “Nucleoside 5'-monophosphate analogues. Synthesis of 5'-sulfamino-5'-deoxynucleosides” (J Med Chem, 1978).
Activity calls are given as the source filed them. The rule behind the calls is not given here.

What was measured:
[1] = Stability of the compound in NaOH assessed as cleavage of sulfamino group at 23 degC after 24 hrs; format: physicochemical
How it was run: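 Compound exposed to 0.1 M NaOH at 23 °C for 24 h, then examined for any cleavage of the 5'-sulfamino group.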

Escherichia coli [2] = experiment: Antibacterial activity against Escherichia coli K-12 assessed as growth inhibition at 1 x 10^-3 M relative to control; format: functional; conditions: read-out: GI
L1210 [3] = experiment: Cytotoxicity against mouse L1210 cells assessed as growth inhibition at 1 x 10^-3 M; format: functional, cell-based
Enterococcus faecalis = experiment: Antibacterial activity against Streptococcus faecalis assessed as growth inhibition at 1 x 10^-3 M relative to control; format: functional; conditions: read-out: GI
[4] = Drug degradation in HCl assessed as hydrolysis of glycosidic linkage to form adenine at 23 degC after 24 hrs; format: physicochemical; conditions: read-out: Drug degradation
How it was run: (§1)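 Compound held in 0.1 M HCl at 23 °C for 24 h. Hydrolysis reported as percent cleavage of the 5'-sulfamino group, giving the amino nucleoside, and of the glycosidic bond, giving adenine.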

Escherichia coli [5] = experiment: Antibacterial activity against Escherichia coli B assessed as growth inhibition at 1 x 10^-3 M relative to control; format: functional; conditions: read-out: GI
[6] = Drug degradation in HCl assessed as hydrolysis of 5'-sulfamino group to form amino nucleoside at 23 degC after 24 hrs; format: physicochemical; conditions: read-out: Drug degradation; how it was run: as §1
L1210 [7] = experiment: Cytotoxicity against mouse L1210 cells assessed as cell growth at 1 x 10^-4 M; format: functional, cell-based
Human alphaherpesvirus 1 [8] = experiment: Antiviral activity against Herpes simplex virus type 1 infected in African green monkey CV1 cells assessed as inhibition of viral replication at 10^-4 M; format: functional, organism-based; conditions: CV-1
[9] = Cytotoxicity against African green monkey CV1 cells assessed as effect on cell growth at 1 x 10^-4 M; format: cell-based; conditions: chlorocebus aethiops, cv-1, 100 µM
Human alphaherpesvirus 1 [10] = experiment: Antiviral activity against Herpes simplex virus type 1 infected in African green monkey CV1 cells assessed as inhibition of viral replication at 1 x 10^-4 M relative to control; format: functional; conditions: Human alphaherpesvirus 1, CV-1
Human alphaherpesvirus 1 [11] = experiment: Antiviral activity against Herpes simplex virus type 1 infected in African green monkey CV1 cells assessed as inhibition of viral replication at 1 x 10^-5 M relative to control; format: functional; conditions: Human alphaherpesvirus 1, CV-1

Structure (SMILES)	Stability [1]	inhibition of growth at 1000 µM (Escherichia coli [2])	growth inhibition (GI) (L1210 [3])	inhibition of growth at 1000 µM (Enterococcus faecalis)	degraded at 24 h [4]	inhibition of growth at 1000 µM (Escherichia coli [5])	degraded at 24 h [6]	Activity (L1210 [7])	inhibition (Human alphaherpesvirus 1 [8])	Activity [9]	inhibition at 100 µM (Human alphaherpesvirus 1 [10])	inhibition at 10 µM (Human alphaherpesvirus 1 [11])
Nc1ncnc2c1ncn2[C@@H]1O[C@H](CNS(=O)(=O)O)[C@@H](O)[C@H]1O	Stable	< 10%	inactive	< 10%	16%	< 10%	0.75%	inactive	inactive	–	–	–
Cc1cn([C@H]2C[C@H](O)[C@@H](CNS(=O)(=O)O)O2)c(=O)[nH]c1=O	Stable	< 10%	inactive	< 10%	–	< 10%	2.4%	inactive	–	Non-toxic	70%	35%
